The results in this text go back to ChEMBL document CHEMBL1145429, “Enaminone amides as novel orally active GABAA receptor modulators” (J Med Chem, 2007).

Structures are written as SMILES. Active and inactive are the calls of the source. The calls are words filed in the database; no cut-off is given here. Where only a bound is given, the exact number is not on record here.

The subject of series [1] is Mus musculus. As to the kind of experiment: Anticonvulsant activity against pentylenetetrazole-induced seizures in non-Swiss Albino mouse at 50 mg/kg, ip. The arrangement: dose 50 mg/kg. It is filed as functional, organism-based.
The species entered for series [2] is Rattus norvegicus. Description: (§1) Displacement of [35S]TBPS from GABAA receptor in Sprague-Dawley rat cortex membrane. It is filed as cell membranes. (In general: In a radioligand displacement assay an active substance lowers the binding of a labelled ligand.)
For series [3], the species on record is Rattus norvegicus. As to the kind of experiment: Enhancement of [3H]muscimol binding to BZ-site of GABAA receptor in Sprague-Dawley rat cortex membrane. In kind it is cell membranes.
Series [4] in a line: Enhancement of [3H]flunitrazepam binding to BZ-site of GABAA receptor in Sprague-Dawley rat cortex membrane. It is filed as cell membranes. The essentials:
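Conditions and membrane preparation match the TBPS assay, except that GABA was 1 µM. Sites were labelled with 0.2 nM [3H]flunitrazepam, and nonspecific binding was defined with 1 µM clonazepam.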

For series [5], the system named is Mus musculus. As to the kind of experiment: Induction of loss of righting reflex in non-Swiss Albino mouse at 50 mg/kg, ip after 40 mins. It is filed as functional, organism-based. On the set-up: dose 50 mg/kg. The essentials:
(§2)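 Male NSA mice were dosed at 50 mg/kg ip or po in PEG 400 and then placed on their backs. Animals staying on their backs for more than 1 min were scored as having lost the righting reflex.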

Series [6] has as its system Mus musculus. Description: Induction of loss of righting reflex in non-Swiss Albino mouse at 50 mg/kg, po. It is filed as functional, organism-based. On the set-up: dose 50 mg/kg. The gist of the method: as §2
Series [7] can be described thus: as §1. It is filed as cell membranes.
Series [8] relates to Mus musculus. Description: CNS toxicity by rotarod test in non-Swiss Albino mouse at 50 mg/kg, po. In kind it is organism-based. On the set-up: dose 50 mg/kg, route oral. The settings on record: in vivo. The gist of the method: (§3)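 Mice were dosed orally and scored on the rotarod for CNS depressant potential. TD50, the dose causing behavioral toxicity in half the animals, was calculated from each dose-response function by the Litchfield-Wilcoxon method.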
A general note: In the rotarod test animals must keep their balance on a rotating rod.

Series [9] is filed under the species Rattus norvegicus. As to the kind of experiment: Displacement of [3H]flunitrazepam from BZ-site of GABAA receptor in Sprague-Dawley rat cortex membrane. In kind it is cell membranes. The essentials:
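P2 membrane pellet (sucrose homogenate spun 1000g then 9000g), resuspended in 50 mM Na/K phosphate pH 7.4 with 200 mM NaCl. Incubated with 0.2 nM [3H]flunitrazepam, 1 µM GABA and test drug in DMSO (≤1%) for 90 min at 25 °C. Nonspecific binding defined with 1 µM clonazepam. Filtration, scintillation counting; nonlinear regression fit.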

For series [10], the system named is Mus musculus. Description: Anxiolytic activity in non-Swiss Albino mouse assessed as reduction of time spent in dark at 3 mg/kg, po. In kind it is functional, organism-based. On the set-up: dose 3 mg/kg. The essentials:
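Male NSA mice (25-30 g) were dosed po 30 min before a 3 min session in a light-dark box: a black compartment lit with red light and an illuminated white compartment, joined by a floor-level hole. Time spent in each compartment was recorded. Vehicle was 3:1 PEG 400/5% dextrose in water.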

Series [11] deals with Mus musculus. As to the kind of experiment: CNS toxicity by rotarod test in non-Swiss Albino mouse at 3 mg/kg, po. In kind it is organism-based. On the set-up: dose 3 mg/kg, route oral. The settings on record: in vivo. The essentials: as §3
Series [12] can be described thus: Therapeutic index, ratio of light-dark MED to TD50 by rotarod test in non-Swiss Albino mouse at 3 mg/kg, po. The settings on record: in vivo, read-out: TI. It is filed as organism-based. On the set-up: dose 3 mg/kg, route oral. The gist of the method: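 The index was calculated as […]. Both were measured in male NSA mice given oral doses. TD50 was derived by the Litchfield-Wilcoxon method, and light-dark time was recorded over a 3 min session 30 min after dosing.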

Series [13] deals with GABA-A receptor; alpha-1/beta-2/gamma-2 (Homo sapiens) (UniProt P14867+P47870+P18507). As to the kind of experiment: Activity at human GABAA alpha-1-beta-2-gamma-2L expressed in Xenopus oocytes assessed as potentiation of GABA currents in absence of GABA at 10 uM. It is filed as cell-based. The settings on record: Oocyte.
Series [14] has as its system Mus musculus. Description: Suppression of locomotor activity in non-Swiss Albino mouse at 50 mg/kg, po. In kind it is functional, organism-based. The arrangement: dose 50 mg/kg. The essentials: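 Male NSA mice, either nonhabituated or habituated (30 min in the chamber on 3 consecutive days), were given compound in PEG 400 or vehicle and immediately placed in an activity chamber. Horizontal beam breaks were recorded every 5 min, over 1 h for habituated mice. Activity was taken as total distance traveled (cm), with testing between 9 a.m. and 2 p.m.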

Regarding `NC(=O)/C(=C\Nc1ccc(Cl)cc1)C(=O)c1ccccc1Cl`, the result with Mus musculus [1] was inactive. In the series filed under Rattus norvegicus [2], this compound displayed an Imax of 40%.
With `C#Cc1ccc(N/C=C(\C(=O)NCCC)C(=O)c2ccccc2Cl)cc1`, the outcome in the series filed under Rattus norvegicus [3] was Active. Besides, the EC50 in series [4] amounted to 60 nM.
Consider `CCCNC(=O)/C(=C\Nc1ccc(Cl)cc1)C(=O)c1ccccc1Cl`, for which the outcome with Mus musculus [1] and in the series on Mus musculus [6] was inactive. Besides, the result in the series with Mus musculus [5] was Active. The Imax in the series listed under Rattus norvegicus [2] is 90%. In addition, in series [7], the half-inhibitory concentration (IC50) came to 45 nM.
With `CCC(CC)NC(=O)/C(=C\Nc1ccc(Cl)cc1)C(=O)c1ccccc1Cl`, the result with Mus musculus [1] was inactive. In addition, in the series listed under Rattus norvegicus [2], the Imax is 86%. This compound came in with an IC50 in series [7] of 80 nM.
The like results for `O=C(NC1CCCC1)/C(=C\Nc1ccc(Cl)cc1)C(=O)c1ccccc1Cl` were, in that order, “inactive”, 88% and 30 nM.
As for `CC(C)(C)NC(=O)/C(=C\Nc1ccc(Cl)cc1)C(=O)c1ccccc1Cl`, in the series on Mus musculus [1], the result was inactive. Moreover, the Imax in the series listed under Rattus norvegicus [2] was 100%. In addition, the half-maximal inhibitory concentration (IC50) in series [7] stood at 3000 nM.
`CCOC(=O)/C(=C\Nc1ccc(C(C)C)cc1)C(=O)c1ccccc1Cl` showed an Imax in the series listed under Rattus norvegicus [2] of 94%. Further, in series [7], the IC50 was found to be 360 nM.
The like results for `CCOC(=O)/C(=C\Nc1ccccc1Cl)C(=O)c1ccccc1Cl` were, in that order, 100% and 700 nM.
For the compound `CCNC(=O)/C(=C\Nc1ccc(Cl)cc1)C(=O)c1ccccc1Cl`, the outcome in the series on Mus musculus [1] and with Mus musculus [6] was inactive. In addition, the outcome in the series on Mus musculus [5] was Active. Moreover, the Activity result in the series on Mus musculus [8] is listed as “Non-toxic”. In the series listed under Rattus norvegicus [2], this compound registered an Imax of 82%. The same compound came in with an IC50 in series [7] of 50 nM.
Turning to `CCOC(=O)/C(=C\Nc1ccc(F)cc1)C(=O)c1cc(F)c(Cl)cc1Cl`, in the series listed under Rattus norvegicus [2], the Imax stood at 87%. In series [7], the 50% inhibitory concentration (IC50) turned out to be 130 nM.
Take `O=C(NC1CCC1)/C(=C\Nc1ccc(Cl)cc1)C(=O)c1ccccc1Cl`: the outcome with Mus musculus [1] was inactive. Further, the result in the series on Mus musculus [5] was Active. The compound also showed an Imax in the series filed under Rattus norvegicus [2] of 88%. In series [7], this compound had an IC50 of 7 nM.
Take `O=C1CN=C(c2ccccc2Cl)c2cc([N+](=O)[O-])ccc2N1`: the Activity entry in the series filed under Rattus norvegicus [9] is “Dose-dependent effect”.
`O=C(NC1CC1)/C(=C\Nc1ccc(Cl)cc1)C(=O)c1ccccc1Cl`: the outcome with Mus musculus [1] was inactive. Besides, in the series with Mus musculus [5], the result was Active. The same compound displayed an Imax in the series filed under Rattus norvegicus [2] of 92%. In series [7], this compound yielded an IC50 of 30 nM.
For the compound `CNC(=O)/C(=C\Nc1ccc(Cl)cc1)C(=O)c1ccccc1Cl`, the result in the series on Mus musculus [1] was inactive. The same compound showed an Imax in the series filed under Rattus norvegicus [2] of 74%. The IC50 in series [7] worked out at 160 nM.
In the case of `CC(C)NC(=O)/C(=C\Nc1ccc(Cl)cc1)C(=O)c1ccccc1Cl`, the outcome in the series on Mus musculus [10] and with Mus musculus [5] was Active. Besides, the Activity entry with Mus musculus [11] is “Non-toxic”. The result (in the series with Mus musculus [1]; in [13]) was inactive. Also, the selectivity ratio in [12] was more than 10. The same compound gave an Imax in the series filed under Rattus norvegicus [2] of 80%. The half-maximal inhibitory concentration (IC50) in series [7] amounted to 40 nM.
Turning to `C#Cc1ccc(N/C=C(\C(=O)OCC)C(=O)c2ccccc2Cl)cc1`, the outcome in the series filed under Rattus norvegicus [3] was Active. In series [4], the EC50 came out at 6 nM. In the series filed under Rattus norvegicus [2], the Imax worked out at 100%. In addition, the IC50 in series [7] turned out to be 8 nM.
As for `CC(C)C(C)NC(=O)/C(=C\Nc1ccc(Cl)cc1)C(=O)c1ccccc1Cl` (stereo unspecified), in the series on Mus musculus [1], the outcome was inactive. The compound further gave an Imax in the series listed under Rattus norvegicus [2] of 94%. This compound also displayed an IC50 in series [7] of 400 nM.
Consider `CCOC(=O)/C(=C\Nc1ccc(C)cc1)C(=O)c1ccccc1Cl`, for which the Imax in the series filed under Rattus norvegicus [2] amounted to 93%. Besides, the half-inhibitory concentration (IC50) in [7] is 450 nM.
In the case of `CCOC(=O)/C(=C\Nc1ccc(F)cc1)C(=O)c1ccccc1Cl`, the Imax in the series filed under Rattus norvegicus [2] stood at 93%. The same compound returned an IC50 in series [7] of 300 nM.
In the series listed under Rattus norvegicus [2], `CCOC(=O)/C(=C\Nc1ccc(F)cc1)C(=O)c1ccc(Cl)cc1` came in with an Imax of 100%. Moreover, the IC50 in series [7] was found to be 490 nM.
The like results for `CCOC(=O)/C(=C\Nc1cccc(Cl)c1)C(=O)c1ccccc1Cl` were, in that order, 100% and 600 nM.
`CCC(C)NC(=O)/C(=C\Nc1ccc(Cl)cc1)C(=O)c1ccccc1Cl` (stereo unspecified): in the series on Mus musculus [1], the result was inactive. Further, the result in the series on Mus musculus [5] was Active. In the series listed under Rattus norvegicus [2], this compound gave an Imax of 86%. Also, the IC50 in series [7] was 20 nM.
As for `CCOC(=O)/C(=C\Nc1ccc(F)cc1)C(=O)c1cccc(Cl)c1`, the Imax in the series listed under Rattus norvegicus [2] amounted to 90%. The compound also gave an IC50 in series [7] of 900 nM.
In the case of `CCOC(=O)/C(=C\Nc1ccc(Cl)cc1)C(=O)c1ccccc1Cl`, the result in the series with Mus musculus [14] and with Mus musculus [6] was inactive. In addition, the outcome in the series on Mus musculus [5] was Active. The same compound came in with an Imax in the series listed under Rattus norvegicus [2] of 95%. Also, in series [7], the IC50 came to 90 nM.

For orientation: EC50 means the concentration at which the effect is half-maximal. One may read the IC50 as the concentration needed to halve the response being measured. Low readings indicate inhibition by little substance, high ones a need for much substance.
